What was measured:
Assay type in all cases: cell-based
[1] = system: Plasmodium falciparum Dd2 (MDR strain with Old World genetic background); conditions: DD2, read-out: In vitro activity (IC50 nM) Dd2
[2] = system: Plasmodium falciparum 7G8 (MDR strain with New World genetic background); conditions: 7G8, read-out: In vitro activity (IC50 nM) 7G8
[3] = system: panel of Plasmodium falciparum malaria parasites; conditions: for antimalarial activity against all tested strains (in words): D6, Dd2, 7G8 strains; for therapeutic index (the ratio of cytotoxicity to antimalarial therapeutic efficacy): HepG2 cytotoxicity vs antimalarial IC50
[4] = system: Plasmodium falciparum D6 (CQ-sensitive); conditions: D6, read-out: In vitro activity (IC50 nM) D6
HepG2 cells = experiment: HepG2 cytotoxicity assay; conditions: Homo sapiens, HepG2, read-out: Cytotoxicity (nM) vs. HepG2
Summary of the method: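 HepG2 cells kept in RPMI-1640 with 10% FBS (37 °C, 5% CO2) were seeded at 2 × 10^4/well and left to attach overnight. Test compound (10 mM DMSO stock) was serially diluted in medium and applied for 24–36 h. Cells then had fresh medium for 24 h more, then resazurin (final 10 μM) for 3 h. Fluorescence read at ex 560/em 590 nm. IC50 from nonlinear logistic regression.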

Row | Compound | IC50 [1] [nM] | IC50 [2] [nM] | antimalarial activity against all tested strains (in words) [3] | therapeutic index (the ratio of cytotoxicity to antimalarial therapeutic efficacy) [3] | IC50 [4] [nM] | CC50 (HepG2 cells) [nM]
1 | COc1ccc2c(=O)c3cc(OC(F)(F)F)ccc3[nH]c2c1 [2d, 6-Methoxy-2-(trifluoromethoxy)acridin-9(10H)-one] | 1.1 | 1.51 | excellent activity | high | 0.103 | > 200000
2 | COc1ccc2c(=O)c3cc(Oc4ccc(Cl)cc4)ccc3[nH]c2c1 [2e, 2-(4-Chlorophenoxy)-6-methoxyacridin-9(10H)-one] | 11.7 | 13.5 | excellent activity | high | 8.84 | > 200000
3 | COc1ccc2c(=O)c3cccc(OC(F)(F)F)c3[nH]c2c1 [2f, 3-Methoxy-5-(trifluoromethoxy)acridin-9(10H)-one] | 753 | 1140 |  |  | 782 | > 200000
4 | COc1ccc2c(=O)c3cc(S(=O)(=O)C(F)(F)F)ccc3[nH]c2c1 [2g, 6-Methoxy-2-((trifluoromethyl)sulfonyl)acridin-9(10H)-one] | 11.6 | 22.2 | excellent activity | high | 11.6 | > 200000
5 | COc1ccc2c(=O)c3cc(C#N)ccc3[nH]c2c1 [2i, 6-Methoxy-9-oxo-9,10-dihydroacridine-2-carbonitrile] | 177 | 228 |  |  | 100 | > 200000
6 | COc1ccc2c(=O)c3cc([N+](=O)[O-])ccc3[nH]c2c1 [2j, 6-Methoxy-2-nitroacridin-9(10H)-one] | 98.1 | 35 |  |  | 84.1 | > 200000
7 | CCN(CC)CCn1c2ccc([N+](=O)[O-])cc2c(=O)c2ccc(OC)cc21 [2l, 10-(2-(Diethylamino)ethyl)-6-methoxy-2-nitroacridin-9(10H)-one] | 684 | 462 |  |  | 405 | 12300
8 | COc1ccc2c(=O)c3c(F)c(F)c(F)c(F)c3[nH]c2c1 [2n, 1,2,3,4-Tetrafluoro-6-methoxyacridin-9(10H)-one] | 325 | 41.8 |  |  | 257 | > 200000
9 | COc1ccc2[nH]c3ccc(OC(F)(F)F)cc3c(=O)c2c1 [2o, 2-Methoxy-7-(trifluoromethoxy)acridin-9(10H)-one] | 425 | 437 |  |  | 632 | > 200000
10 | COc1ccc2[nH]c3ccc(Oc4ccc(Cl)cc4)cc3c(=O)c2c1 [2p, 2-(4-Chlorophenoxy)-7-methoxyacridin-9(10H)-one] | 513 | 911 |  |  | 573 | > 200000
11 | COc1ccc2[nH]c3c(OC(F)(F)F)cccc3c(=O)c2c1 [2q, 2-Methoxy-5-(trifluoromethoxy)acridin-9(10H)-one] | 1680 | > 2500 |  |  | 1490 | > 200000
12 | COc1ccc2[nH]c3ccc(C#N)cc3c(=O)c2c1 [2r, 7-Methoxy-9-oxo-9,10-dihydroacridine-2-carbonitrile] | 932 | > 2500 |  |  | 983 | > 200000
13 | COc1ccc2[nH]c3cc(F)cc(F)c3c(=O)c2c1 [2s, 1,3-Difluoro-7-methoxyacridin-9(10H)-one] | 0.29 | 0.2 | excellent activity | high | 0.05 | > 200000
14 | COc1ccc2[nH]c3c(F)c(F)c(F)c(F)c3c(=O)c2c1 [2t, 1,2,3,4-Tetrafluoro-7-methoxyacridin-9(10H)-one] | 1950 | 393 |  |  | > 2500 | > 200000
15 | O=c1c2cc(OCCCl)ccc2[nH]c2cc(F)cc(F)c12 [2u, 7-(2-Chloroethoxy)-1,3-difluoroacridin-9(10H)-one] | 0.91 | 1.22 | excellent activity | high | 11.6 | > 200000
16 | COc1cccc2c(=O)c3cc(OC(F)(F)F)ccc3[nH]c12 [2v, 5-Methoxy-2-(trifluoromethoxy)acridin-9(10H)-one] | 15.5 | 46.3 | excellent activity | high | 27.7 | 139000
17 | Cc1ccc2[nH]c3ccc(OC(F)(F)F)cc3c(=O)c2c1 [2w, 2-Methyl-7-(trifluoromethoxy)acridin-9(10H)-one] | 49.2 | 109 |  |  | 63.1 | > 200000
18 | O=c1c2cc(OC(F)(F)F)ccc2[nH]c2cc3ccccc3cc12 [2x, 2-(Trifluoromethoxy)benzo[b]acridin-12(5H)-one] | 0.563 | 16.5 | excellent activity | high | 7.03 | > 200000
19 | O=C1C(O)=C([C@H]2CC[C@H](c3ccc(Cl)cc3)CC2)C(=O)c2ccccc21 [ATV, atovaquone, reference compound] | 0.1 |  |  |  | 0.1 | 
20 | CCN(CC)CCCC(C)Nc1ccnc2cc(Cl)ccc12 (centres unmarked) [CQ, chloroquine, reference compound] |  | 172 |  |  |  | 

— article PMC8939876 (RSC Advances, 2019)
